Assay results reported in ChEMBL document CHEMBL1944603, “An efficient synthesis of highly functionalized novel chromeno[4,3-b]pyrroles and indolizino[6,7-b]indoles as potent antimicrobial and antioxidant agents” (2012).
Converted amounts (≈) assume the structure as drawn.

Tests used:
Type in all cases: functional
Staphylococcus aureus [1] = test: Antimicrobial activity against Staphylococcus aureus at 25 ug/ml by agar diffusion assay
How it was run: (§1)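 Agar diffusion assay in duplicate against the human bacterial pathogens; tetracycline as reference control.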

Pseudomonas aeruginosa [2] = test: Antimicrobial activity against Pseudomonas aeruginosa at 25 ug/ml by agar diffusion assay; how it was run: as §1
Macrophomina phaseolina = test: Antifungal activity against Macrophomina phaseolina
How it was run: (§2)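 Agar diffusion assay in duplicate against the plant fungal pathogens; read-out as minimum inhibitory concentration (MIC); carbendazim as reference control.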

Klebsiella pneumoniae [3] = test: Antimicrobial activity against Klebsiella pneumoniae at 25 ug/ml by agar diffusion assay; how it was run: as §1
Klebsiella pneumoniae [4] = test: Antimicrobial activity against Klebsiella pneumoniae at 100 ug/ml by agar diffusion assay; how it was run: as §1
Staphylococcus aureus [5] = test: Antimicrobial activity against Staphylococcus aureus at 50 ug/ml by agar diffusion assay; how it was run: as §1
Pseudomonas aeruginosa [6] = test: Antimicrobial activity against Pseudomonas aeruginosa at 100 ug/ml by agar diffusion assay; how it was run: as §1
Pseudomonas aeruginosa [7] = test: Antimicrobial activity against Pseudomonas aeruginosa at 50 ug/ml by agar diffusion assay; how it was run: as §1
Bacillus subtilis [8] = test: Antimicrobial activity against Bacillus subtilis at 25 ug/ml by agar diffusion assay; how it was run: as §1
[9] = test system: Radical scavenging activity; test: Antioxidant activity assessed as DPPH free radical scavenging activity at 1000 ug by spectrophotometer
How it was run: (§3)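 DPPH radical scavenging measured spectrophotometrically by Blois's method at 50, 500 and 1000 µg. Absorbance read at 517 nm. Percent scavenging is the absorbance decrease at 517 nm relative to the absorbance of DPPH solution without test compound. L-ascorbic acid as standard.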

Bacillus subtilis [10] = test: Antimicrobial activity against Bacillus subtilis at 50 ug/ml by agar diffusion assay; how it was run: as §1
Bacillus subtilis [11] = test: Antimicrobial activity against Bacillus subtilis at 100 ug/ml by agar diffusion assay; how it was run: as §1
Klebsiella pneumoniae [12] = test: Antimicrobial activity against Klebsiella pneumoniae at 75 ug/ml by agar diffusion assay; how it was run: as §1
[13] = test system: Radical scavenging activity; test: Antioxidant activity assessed as DPPH free radical scavenging activity at 50 ug by spectrophotometer; how it was run: as §3
Pseudomonas aeruginosa [14] = test: Antimicrobial activity against Pseudomonas aeruginosa at 75 ug/ml by agar diffusion assay; how it was run: as §1
Staphylococcus aureus [15] = test: Antimicrobial activity against Staphylococcus aureus at 75 ug/ml by agar diffusion assay; how it was run: as §1
Bacillus subtilis [16] = test: Antimicrobial activity against Bacillus subtilis at 75 ug/ml by agar diffusion assay; how it was run: as §1
Staphylococcus aureus [17] = test: Antimicrobial activity against Staphylococcus aureus at 100 ug/ml by agar diffusion assay; how it was run: as §1
Fusarium oxysporum = test: Antifungal activity against Fusarium oxysporum; how it was run: as §2
Klebsiella pneumoniae [18] = test: Antimicrobial activity against Klebsiella pneumoniae at 50 ug/ml by agar diffusion assay; how it was run: as §1
[19] = test system: Radical scavenging activity; test: Antioxidant activity assessed as DPPH free radical scavenging activity at 500 ug by spectrophotometer; how it was run: as §3

Row | Compound | MIC (Macrophomina phaseolina) [µg/mL] | MIC (Fusarium oxysporum) [µg/mL] | inhibition zone (IZ) (Pseudomonas aeruginosa [2]) [mm] | inhibition zone (IZ) (Klebsiella pneumoniae [3]) [mm] | inhibition zone (IZ) (Klebsiella pneumoniae [4]) [mm] | inhibition zone (IZ) (Staphylococcus aureus [5]) [mm] | inhibition zone (IZ) (Pseudomonas aeruginosa [6]) [mm] | inhibition zone (IZ) (Pseudomonas aeruginosa [7]) [mm] | inhibition zone (IZ) (Bacillus subtilis [8]) [mm] | Activity [9] [%] | inhibition zone (IZ) (Bacillus subtilis [10]) [mm] | inhibition zone (IZ) (Bacillus subtilis [11]) [mm] | inhibition zone (IZ) (Klebsiella pneumoniae [12]) [mm] | Activity [13] [%] | inhibition zone (IZ) (Pseudomonas aeruginosa [14]) [mm] | inhibition zone (IZ) (Staphylococcus aureus [15]) [mm] | inhibition zone (IZ) (Bacillus subtilis [16]) [mm] | inhibition zone (IZ) (Staphylococcus aureus [17]) [mm] | inhibition zone (IZ) (Klebsiella pneumoniae [18]) [mm] | Activity [19] [%] | further results
1 | COC(=O)[C@]12Cc3c([nH]c4ccccc34)[C@@H](c3ccc(OC)cc3)N1[C@@H]1c3c(ccc4ccccc34)OC[C@@H]1C2 | 95 (≈ 179 µM) | 100 (≈ 188 µM) | 10 | 9 | 20 | 11 | 19 | 12 | 9 | 81 | 12 | 20 | 18 | 18 | 16 | 18 | 17 | 20 | 11 | 48 | inhibition zone (IZ) (Staphylococcus aureus [1]): 9 mm
2 | COC(=O)[C@]12Cc3c([nH]c4ccccc34)[C@@H](c3ccc(C)cc3)N1[C@@H]1c3c(ccc4ccccc34)OC[C@@H]1C2 | 30 (≈ 58.3 µM) | 85 (≈ 165 µM) | 8 | 9 | 21 | 12 | 20 | 14 | 9 | 87 | 14 | 20 | 17 | 26 | 17 | 17 | 16 | 19 | 12 | 53 | inhibition zone (IZ) (Staphylococcus aureus [1]): 9 mm
3 | COC(=O)[C@@]1(Cc2c[nH]c3ccccc23)C[C@H]2COc3ccc4ccccc4c3[C@H]2N1 | 60 (≈ 145 µM) | 85 (≈ 206 µM) | 9 | 10 | 23 | 13 | 21 | 14 | 10 | 66 | 15 | 24 | 20 | 33 | 20 | 18 | 19 | 24 | 14 | 52 | inhibition zone (IZ) (Staphylococcus aureus [1]): 9 mm
4 | CN(C)[C@@H]1C(O)=C(C(N)=O)C(=O)[C@@]2(O)C(O)=C3C(=O)c4c(O)cccc4[C@@](C)(O)[C@H]3C[C@@H]12 [TETRACYCLINE] |  |  | 20 | 18 | > 40 | 24 | > 40 | 26 | 15 |  | 24 | > 40 | 28 |  | 28 | 29 | 29 | > 40 | 22 |  | inhibition zone (IZ) (Staphylococcus aureus [1]): 22 mm
5 | O=C1O[C@H]([C@@H](O)CO)C(O)=C1O |  |  |  |  |  |  |  |  |  | 99 |  |  |  | 95 |  |  |  |  |  | 97 | 
6 | COC(=O)Nc1nc2ccccc2[nH]1 [CARBENDAZIM] | 15 (≈ 78.5 µM) | 20 (≈ 105 µM) |  |  |  |  |  |  |  |  |  |  |  |  |  |  |  |  |  |  | 
7 | COC(=O)[C@@]1(Cc2c[nH]c3ccccc23)C[C@H]2COc3ccccc3[C@H]2N1 | 60 (≈ 166 µM) | 75 (≈ 207 µM) | 10 | 11 | 23 | 15 | 23 | 15 | 11 | 64 | 15 | 26 | 21 | 29 | 21 | 20 | 20 | 23 | 15 | 51 | inhibition zone (IZ) (Staphylococcus aureus [1]): 10 mm
8 | COC(=O)[C@]12Cc3c([nH]c4ccccc34)[C@@H](c3cccc([N+](=O)[O-])c3)N1[C@@H]1c3c(ccc4ccccc34)OC[C@@H]1C2 | 90 (≈ 165 µM) | 35 (≈ 64.2 µM) | 14 | 13 | 27 | 20 | 30 | 20 | 12 | 67 | 19 | 29 | 22 | 30 | 24 | 24 | 24 | 28 | 18 | 53 | inhibition zone (IZ) (Staphylococcus aureus [1]): 19 mm

More lines, main results first:

Row | MIC (Macrophomina phaseolina) [µg/mL] | MIC (Fusarium oxysporum) [µg/mL] | Compound | inhibition zone (IZ) (Pseudomonas aeruginosa [2]) [mm] | inhibition zone (IZ) (Klebsiella pneumoniae [3]) [mm] | inhibition zone (IZ) (Klebsiella pneumoniae [4]) [mm] | inhibition zone (IZ) (Staphylococcus aureus [5]) [mm] | inhibition zone (IZ) (Pseudomonas aeruginosa [6]) [mm] | inhibition zone (IZ) (Pseudomonas aeruginosa [7]) [mm] | inhibition zone (IZ) (Bacillus subtilis [8]) [mm] | Activity [9] [%] | inhibition zone (IZ) (Bacillus subtilis [10]) [mm] | inhibition zone (IZ) (Bacillus subtilis [11]) [mm] | inhibition zone (IZ) (Klebsiella pneumoniae [12]) [mm] | Activity [13] [%] | inhibition zone (IZ) (Pseudomonas aeruginosa [14]) [mm] | inhibition zone (IZ) (Staphylococcus aureus [15]) [mm] | inhibition zone (IZ) (Bacillus subtilis [16]) [mm] | inhibition zone (IZ) (Staphylococcus aureus [17]) [mm] | inhibition zone (IZ) (Klebsiella pneumoniae [18]) [mm] | Activity [19] [%] | further results
9 | 85 (≈ 170 µM) | 30 (≈ 59.9 µM) | COC(=O)[C@]12Cc3c([nH]c4ccccc34)[C@@H](c3ccccc3)N1[C@@H]1c3c(ccc4ccccc34)OC[C@@H]1C2 | 9 | 10 | 24 | 13 | 25 | 13 | 9 | 69 | 12 | 24 | 17 | 17 | 18 | 18 | 20 | 26 | 12 | 33 | inhibition zone (IZ) (Staphylococcus aureus [1]): 9 mm
10 | 80 (≈ 172 µM) | 110 (≈ 237 µM) | COC(=O)[C@]12Cc3c([nH]c4ccccc34)[C@@H](c3ccc(C)cc3)N1[C@@H]1c3ccccc3OC[C@@H]1C2 | 8 | 8 | 19 | 13 | 19 | 12 | 9 | 73 | 12 | 20 | 18 | 24 | 16 | 17 | 15 | 18 | 13 | 49 | inhibition zone (IZ) (Staphylococcus aureus [1]): 9 mm
11 | 40 (≈ 88.8 µM) | 30 (≈ 66.6 µM) | COC(=O)[C@]12Cc3c([nH]c4ccccc34)[C@@H](c3ccccc3)N1[C@@H]1c3ccccc3OC[C@@H]1C2 | 9 | 9 | 26 | 11 | 24 | 12 | 9 | 70 | 11 | 25 | 19 | 28 | 20 | 18 | 20 | 25 | 11 | 53 | inhibition zone (IZ) (Staphylococcus aureus [1]): 9 mm
12 | 50 (≈ 104 µM) | 35 (≈ 72.8 µM) | COC(=O)[C@]12Cc3c([nH]c4ccccc34)[C@@H](c3ccc(OC)cc3)N1[C@@H]1c3ccccc3OC[C@@H]1C2 | 7 | 8 | 20 | 12 | 20 | 11 | 8 | 68 | 11 | 19 | 19 | 28 | 15 | 16 | 18 | 18 | 11 | 50 | 
13 | 25 (≈ 50.5 µM) | 90 (≈ 182 µM) | COC(=O)[C@]12Cc3c([nH]c4ccccc34)[C@@H](c3cccc([N+](=O)[O-])c3)N1[C@@H]1c3ccccc3OC[C@@H]1C2 | 17 | 15 | 36 | 22 | 40 | 24 | 14 | 70 | 21 | 40 | 25 | 18 | 26 | 24 | 28 | 36 | 20 | 42 | inhibition zone (IZ) (Staphylococcus aureus [1]): 20 mm
